Activity calls are given as the source filed them. The rule behind the calls is not given here.
Experiments:
[1] = tested on: Mus musculus; experiment: Ratio of ED50 for acetic acid-induced writhing in po dosed mouse to ED50 for acetic acid-induced writhing in sc dosed mouse; type: functional
Outline: (§1)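 Male mice (5 weeks old) received test compound sc into the rostral back or po, 15 min before ip 0.6% aqueous acetic acid (0.1 mL/10 g). Writhes were counted over 10 min, starting 10 min after the acid. […] The po/sc ED50 ratio was calculated.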

[2] = target: Delta-type opioid receptor (Mus musculus) (UniProt P32300); experiment: Equilibrium constant, ratio of IC50 for delta opioid receptor in ddy mouse vas deferens in presence of 10 nM Naltrindole to IC50 for delta opioid receptor in ddy mouse vas deferens
Outline: (§2)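 Electrically stimulated ddY mouse vas deferens was held in Krebs-Henseleit at 37 °C under 95% O2/5% CO2. Tissue was preincubated 20 min with antagonist before the test agonist: naloxone 30 nM (μ), NTI 10 nM (δ), or nor-BNI 10 nM (κ). IC50s were compared with and without antagonist. Ke = [antagonist]/(IC50 ratio − 1).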

[3] = target: Kappa-type opioid receptor (Mus musculus, UniProt P33534); experiment: Agonist activity at kappa opioid receptor in ddy mouse vas deferens assessed as inhibition of electric stimulation-induced contraction; type: functional, tissue-based
[4] = target: Kappa-type opioid receptor (Mus musculus) (UniProt P33534); experiment: Equilibrium constant, ratio of IC50 for kappa opioid receptor in ddy mouse vas deferens in presence of 10 nM nor-BNI to IC50 for kappa opioid receptor in ddy mouse vas deferens; outline: as §2
[5] = tested on: Mus musculus; experiment: Antinociceptive activity in po dosed mouse assessed as inhibition of acetic acid-induced writhing administered 15 mins before acetic acid challenge; type: functional; outline: as §1
[6] = tested on: Mus musculus; experiment: Antinociceptive activity in sc dosed mouse assessed as inhibition of acetic acid-induced writhing administered 15 mins before acetic acid challenge; type: functional; outline: as §1
[7] = tested on: Mus musculus; experiment: Inhibition of acetic acid-induced writhing in sc dosed mouse up to 180 mins administered 15 mins before acetic acid challenge; type: functional, organism-based
[8] = target: Mu-type opioid receptor (Mus musculus) (UniProt P42866); experiment: Equilibrium constant, ratio of IC50 for mu opioid receptor in ddy mouse vas deferens in presence of 30 nM naloxone to IC50 for mu opioid receptor in ddy mouse vas deferens; outline: as §2
[9] = tested on: Mus musculus; experiment: Antinociceptive activity in sc dosed kappa opioid receptor antagonist nor-BNI treated mouse assessed as inhibition of acetic acid-induced writhing administered 15 mins before acetic acid challenge; type: functional, organism-based
[10] = tested on: Mus musculus; experiment: Antinociceptive activity in sc dosed delta opioid receptor antagonist […] treated mouse assessed as inhibition of acetic acid-induced writhing administered 15 mins before acetic acid challenge; type: functional, organism-based
[11] = tested on: Mus musculus; experiment: Antinociceptive activity in sc dosed mu opioid receptor antagonist naloxone treated mouse assessed as inhibition of acetic acid-induced writhing administered 15 mins before acetic acid challenge; type: functional, organism-based
[12] = tested on: Mus musculus; experiment: Antinociceptive activity in mouse assessed as inhibition of acetic acid-induced writhing at 10 mg/kg, sc administered 15 mins before acetic acid challenge; type: functional; conditions: route subcutaneous; outline: as §1
[13] = target: Kappa-type opioid receptor (Mus musculus) (UniProt P33534); experiment: Agonist activity at kappa opioid receptor in ddy mouse vas deferens assessed as inhibition of electric stimulation-induced contraction at 1 uM; type: functional, tissue-based

SMILES	Ratio ED50 [1]	Ke [2]	IC50 [3]	Ke [4]	ED50 [5]	ED50 [6]	Activity [7]	Ke [8]	Activity [9]	Activity [10]	Activity [11]	inhibition in vivo at 10 mg/kg [12]	inhibition [13]
CN(C(=O)CCc1ccccc1)[C@@H]1CC[C@@]2(O)[C@H]3Cc4ccc(O)c5c4[C@@]2(CCN3CC2CC2)[C@H]1O5	7.3	188 nM	0.019 nM	0.008 nM	0.29 mg/kg								
CN(C(=O)/C=C/C1CCCCC1)[C@@H]1CC[C@@]2(O)[C@H]3Cc4ccc(O)c5c4[C@@]2(CCN3CC2CC2)[C@H]1O5	17	143 nM	0.457 nM	1.08 nM	0.071 mg/kg	0.004 mg/kg	Active	5710 nM					
CN(C(=O)/C=C/c1ccoc1)[C@@H]1CC[C@@]2(O)[C@H]3Cc4cccc5c4[C@@]2(CCN3CC2CC2)[C@H]1O5		8.4 nM	27.2 nM	0.07 nM				12 nM					
CN(C(=O)/C=C/c1ccoc1)[C@@H]1CC[C@@]2(O)[C@H]3Cc4ccc(O)c5c4[C@@]2(CCN3)[C@H]1O5						7.07 mg/kg							
CN(C(=O)c1ccc2ccccc2c1)[C@@H]1CC[C@@]2(O)[C@H]3Cc4ccc(O)c5c4[C@@]2(CCN3CC2CC2)[C@H]1O5						3.6 mg/kg							
CCCCCCO[C@@H]1CC[C@@]2(O)[C@H]3Cc4ccc(O)c5c4[C@@]2(CCN3CC2CC2)[C@H]1O5		1.5 nM	16 nM	0.12 nM		1.78 mg/kg		4.5 nM					
CN(C(=O)/C=C/c1ccco1)[C@@H]1CC[C@@]2(O)[C@H]3Cc4ccc(O)c5c4[C@@]2(CCN3CC2CC2)[C@H]1O5	9.4		0.55 nM	0.2 nM	0.015 mg/kg		Active						
CN(C(=O)/C=C/c1ccsc1)[C@@H]1CC[C@@]2(O)[C@H]3Cc4ccc(O)c5c4[C@@]2(CCN3CC2CC2)[C@H]1O5	9.5		0.1 nM	1.71 nM	0.04 mg/kg		Active						
Cc1cccc(/C=C/C(=O)N(C)[C@@H]2CC[C@@]3(O)[C@H]4Cc5ccc(O)c6c5[C@@]3(CCN4CC3CC3)[C@H]2O6)c1	9.7	64.5 nM	0.32 nM	1.95 nM	0.064 mg/kg		Active	1780 nM					
O=C(/C=C/c1ccoc1)N[C@@H]1CC[C@@]2(O)[C@H]3Cc4ccc(O)c5c4[C@@]2(CCN3CC2CC2)[C@H]1O5		8100 nM	0.869 nM	0.44 nM		0.95 mg/kg							
CN(C(=O)/C=C/c1ccccc1)[C@H]1CC[C@@]2(O)[C@H]3Cc4ccc(O)c5c4[C@@]2(CCN3CC2CC2)[C@H]1O5	9.7	41.6 nM	0.42 nM	0.16 nM	0.032 mg/kg	0.0033 mg/kg	Active	14000 nM					
CN(C(=O)/C=C/c1ccoc1)[C@H]1CC[C@@]2(O)[C@H]3Cc4ccc(O)c5c4[C@@]2(CCN3CC2CC2)[C@H]1O5					0.13 mg/kg								
CN1CC[C@]23c4c5ccc(O)c4O[C@H]2[C@H](N(C)C(=O)/C=C/c2ccoc2)CC[C@@]3(O)[C@H]1C5		33 nM	55 nM	6.3 nM		1.03 mg/kg		8.1 nM					
CN(C(=O)/C=C/c1ccoc1)[C@@H]1CC[C@H]2[C@H]3Cc4ccc(O)c5c4[C@@]2(CCN3CC2CC2)[C@H]1O5		1.31 nM	0.035 nM	0.07 nM		0.02 mg/kg		8.04 nM					
CN(C(=O)Cc1ccc(Cl)c(Cl)c1)[C@H]1CC[C@@]2(O)[C@H]3Cc4ccc(O)c5c4[C@@]2(CCN3CC2CC2)[C@H]1O5	48	17.1 nM	0.4 nM	0.55 nM	0.83 mg/kg			53 nM					
CCC/C=C/C(=O)N(C)[C@@H]1CC[C@@]2(O)[C@H]3Cc4ccc(O)c5c4[C@@]2(CCN3CC2CC2)[C@H]1O5	8.8		0.647 nM	0.072 nM	0.21 mg/kg			1800 nM					

SMILES	Ratio ED50 [1]	Ke [2]	IC50 [3]	Ke [4]	ED50 [5]	ED50 [6]	Activity [7]	Ke [8]	Activity [9]	Activity [10]	Activity [11]	inhibition in vivo at 10 mg/kg [12]	inhibition [13]
CN(C(=O)/C=C/c1ccoc1)[C@@H]1CC[C@@]2(O)[C@H]3Cc4ccc(O)c5c4[C@@]2(CCN3CCc2ccccc2)[C@H]1O5						1.03 mg/kg							
CN(C(=O)/C=C/c1cccs1)[C@@H]1CC[C@@]2(O)[C@H]3Cc4ccc(O)c5c4[C@@]2(CCN3CC2CC2)[C@H]1O5	9.6	89.6 nM	0.1 nM	0.28 nM	0.026 mg/kg	0.0027 mg/kg	Active						
CN(C(=O)/C=C/c1ccoc1)[C@@H]1CC[C@@]2(O)[C@H]3Cc4ccc(O)c5c4[C@@]2(CCN3CC2CC2)[C@H]1O5.Cl [NALFURAFINE HYDROCHLORIDE]					0.032 mg/kg		Active		inactive	Active	Active		
CN(C(=O)/C=C/c1ccc(C(F)(F)F)cc1)[C@@H]1CC[C@@]2(O)[C@H]3Cc4ccc(O)c5c4[C@@]2(CCN3CC2CC2)[C@H]1O5	1.1	78 nM	0.07 nM	0.2 nM	0.026 mg/kg		Active	524 nM					
CCCCCC(=O)N[C@@H]1CC[C@@]2(O)[C@H]3Cc4ccc(O)c5c4[C@@]2(CCN3CC2CC2)[C@H]1O5		2.3 nM	25 nM	0.26 nM				4.4 nM				25%	
CN(C(=O)/C=C/c1ccoc1)[C@@H]1CC[C@@]2(O)[C@H]3Cc4ccc(N)c5c4[C@@]2(CCN3CC2CC2)[C@H]1O5						0.2 mg/kg							
CN(C(=O)/C=C/c1cccc(C(F)(F)F)c1)[C@@H]1CC[C@@]2(O)[C@H]3Cc4ccc(O)c5c4[C@@]2(CCN3CC2CC2)[C@H]1O5	7.4	291 nM	0.47 nM	3.2 nM	0.034 mg/kg								
CCCCCCS[C@@H]1CC[C@@]2(O)[C@H]3Cc4ccc(O)c5c4[C@@]2(CCN3CC2CC2)[C@H]1O5						15.8 mg/kg							38%
CC(=O)Nc1ccc2c3c1O[C@H]1[C@H](N(C)C(=O)/C=C/c4ccoc4)CC[C@@]4(O)[C@@H](C2)N(CC2CC2)CC[C@]314						> 10 mg/kg							
CCCCCCN[C@@H]1CC[C@@]2(O)[C@H]3Cc4ccc(O)c5c4[C@@]2(CCN3CC2CC2)[C@H]1O5			2 nM	0.3 nM				14 nM					
COc1cccc(/C=C/C(=O)N(C)[C@@H]2CC[C@@]3(O)[C@H]4Cc5ccc(O)c6c5[C@@]3(CCN4CC3CC3)[C@H]2O6)c1	4.4	96.4 nM	0.75 nM	1.6 nM	0.0048 mg/kg	0.0011 mg/kg	Active	60.9 nM					
O=C(/C=C/c1ccoc1)S[C@@H]1CC[C@@]2(O)[C@H]3Cc4ccc(O)c5c4[C@@]2(CCN3CC2CC2)[C@H]1O5						> 10 mg/kg							
CN(C(=O)/C=C/c1ccccc1)[C@@H]1CC[C@@]2(O)[C@H]3Cc4ccc(O)c5c4[C@@]2(CCN3CC2CC2)[C@H]1O5	5.5	263 nM	0.166 nM	0.861 nM	0.011 mg/kg	0.002 mg/kg	Active	922 nM					
CN(C(=O)Cc1ccc(Cl)c(Cl)c1)[C@@H]1CC[C@@]2(O)[C@H]3Cc4ccc(O)c5c4[C@@]2(CCN3CC2CC2)[C@H]1O5	39.1	1110 nM	17 nM	1.37 nM	18 mg/kg			17000 nM					
CN(C(=O)/C=C/c1cccc([N+](=O)[O-])c1)[C@@H]1CC[C@@]2(O)[C@H]3Cc4ccc(O)c5c4[C@@]2(CCN3CC2CC2)[C@H]1O5	12.9	89 nM	0.23 nM	1.4 nM	0.22 mg/kg			185 nM					
CN(C(=O)/C=C/c1cccc(F)c1)[C@@H]1CC[C@@]2(O)[C@H]3Cc4ccc(O)c5c4[C@@]2(CCN3CC2CC2)[C@H]1O5	3.7	276 nM	1.6 nM	2.37 nM	0.007 mg/kg		Active						

From ChEMBL document CHEMBL1142487, “Design, synthesis, and structure-activity relationship of novel opioid kappa-agonists” (Bioorg Med Chem, 2008)
